From ChEMBL document CHEMBL4825662 (J Med Chem, 2021)
pEC50, pIC50: −log10 of the molar value. In brackets after ≈: the same amount, converted by molar mass. Values belong to the compound of their own block, whether it stands above or below them.

Key:
Human orthopneumovirus [1] = assay: Antiviral activity against Respiratory syncytial virus A2 infected in African green monkey Vero cells by Plaque reduction assay; format: functional, organism-based
[2] = Cytotoxicity against African green monkey Vero cells by MTT assay; format: cell-based; settings: chlorocebus sabaeus
How it was run: (§1)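 Viability was assessed by MTT after culture with compound at 0.01 nM to 100 μM, run in parallel with plaque reduction assays. Values are the average of at least two testing occasions.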

[3] = Cytotoxicity against human Hep2 cells; format: cell-based; settings: HEp-2 cells
How it was run: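 Hep2 cells were cultured in parallel with the plaque assays at compound concentrations of 0.01 nM to 100 μM. Viability was read by MTT, CellTox green or CellTiter-Glo.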

Human orthopneumovirus [4] = assay: Antiviral activity against Respiratory syncytial virus A2 infected in human Hep2 cells by Plaque reduction assay; format: functional, organism-based; settings: A2, HEp-2
How it was run: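 Hep2 cells were infected with RSV strain A2 in the presence of compound. Plaques were detected by immunostaining after 48 h. Values are the average of at least two testing occasions.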

[5] = Cytotoxicity against human HepG2 cells by MTT assay; format: cell-based; how it was run: as §1
Human orthopneumovirus [6] = assay: Antiviral activity against Respiratory syncytial virus A2 infected in human Huh7 cells by Plaque reduction assay; format: functional, organism-based; settings: A2, Huh-7
How it was run: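 Huh-7 cells were infected with RSV strain A2 in the presence of compound. Values are the average of at least two testing occasions.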

[7] = Intrinsic clearance in human liver microsomes preincubated followed by NADPH addition and measured up to 45 mins by LC-MS/MS analysis; format: ADME, Microsome
[8] = Intrinsic clearance in Beagle dog liver microsomes preincubated followed by NADPH addition and measured up to 45 mins by LC-MS/MS analysis; format: ADME, Canis lupus familiaris, Microsome
[9] = Apparent permeability across basolateral side to apical side in MDCK-MDR1 cells at 10 uM measured at 60 mins by LC-MS/MS analysis; format: ADME, cell-based, Canis lupus familiaris; settings: dog
[10] = Intrinsic clearance in Sprague-Dawley rat liver microsomes preincubated followed by NADPH addition and measured up to 45 mins by LC-MS/MS analysis; format: ADME, Microsome
Fusion glycoprotein F0 = Fusion glycoprotein F0 (Human respiratory syncytial virus A (strain A2), UniProt P03420); assay: Inhibition of Respiratory syncytial virus fusion protein
Chain of Fusion glycoprotein F0 (P03420 26-109 limits assumed): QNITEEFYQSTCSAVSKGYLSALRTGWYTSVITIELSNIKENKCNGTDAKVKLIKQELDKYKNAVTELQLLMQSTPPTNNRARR
Chain of Fusion glycoprotein F0 (P03420 137-574 limits assumed): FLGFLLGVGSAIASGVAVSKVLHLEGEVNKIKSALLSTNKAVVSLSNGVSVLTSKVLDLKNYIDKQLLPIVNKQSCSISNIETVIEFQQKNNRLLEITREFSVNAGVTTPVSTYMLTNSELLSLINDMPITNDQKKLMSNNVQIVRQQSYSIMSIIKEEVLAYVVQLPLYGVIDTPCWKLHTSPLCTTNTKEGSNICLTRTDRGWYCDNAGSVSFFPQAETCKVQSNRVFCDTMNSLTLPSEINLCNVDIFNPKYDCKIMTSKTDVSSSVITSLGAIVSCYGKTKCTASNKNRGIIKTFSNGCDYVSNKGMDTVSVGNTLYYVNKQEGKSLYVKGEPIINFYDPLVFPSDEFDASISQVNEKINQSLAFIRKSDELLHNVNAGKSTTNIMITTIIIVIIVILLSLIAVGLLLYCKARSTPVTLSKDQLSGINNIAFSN
How it was run: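 293T cells cotransfected with codon-optimized RSV A2 F plasmid and a GAL4-responsive luciferase reporter, mixed after 24 h with a second 293T population expressing GAL4-NF-κB transactivator. Threefold serial compound dilutions present during mixing; F-mediated fusion read as luciferase after 24 h. IC₅₀ averaged over at least two testing occasions.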

Human orthopneumovirus [11] = assay: Antiviral activity against Respiratory syncytial virus A2 by Plaque reduction assay; format: functional, organism-based
How it was run: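 Vero cells were infected with RSV A2 for 48 h with compound at 0.01 nM to 100 μM. Plaques were detected by immunostaining. Values are the average of at least two testing occasions.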

[12] = Apparent permeability across apical to basolateral side in MDCK-MDR1 cells at 10 uM measured at 60 mins by LC-MS/MS analysis; format: ADME, cell-based, Canis lupus familiaris; settings: dog
[13] = Thermodynamic solubility in PBS at 1 to 100 uM at pH 7.4 by HPLC-UV method; format: physicochemical; settings: dose 1-100 µM, read-out: Therm_solubility
[14] = Efflux ratio of apparent permeability in MDCK-MDR1 cells at 10 uM measured at 60 mins by LC-MS/MS analysis; format: ADME, cell-based, Canis lupus familiaris; settings: dog
[15] = Apparent permeability of compound in wild type MDCK at 10 uM incubated for 1 hr by LC-MS/MS assay; format: ADME, Canis lupus familiaris; settings: dog
[16] = Protein binding in dog plasma assessed as unbound fraction at 5 uM by LC-MS/MS analysis based equilibrium dialysis method; format: ADME, cell-free, Canis lupus familiaris
[17] = Protein binding in rat plasma assessed as unbound fraction at 5 uM by LC-MS/MS analysis based equilibrium dialysis method; format: ADME, cell-free
[18] = Protein binding in human plasma assessed as unbound fraction at 5 uM by LC-MS/MS analysis based equilibrium dialysis method; format: ADME, cell-free
[19] = Cmax in Sprague-Dawley rat at 5 mg/kg, po administered via gavage measured after 0.02 to 24 hrs by tandem liquid chromatography/mass spectrometry; format: ADME, organism-based; design: route oral, dose 5 mg/kg, time upper 24 hrs, time lower 0.02 hrs; settings: in vivo
How it was run: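 Male Sprague–Dawley rats weighing 200–250 g, 3 per route, were used. The i.v. bolus was 1 mg/kg at 1 mg/mL in 40:60 dimethylacetamide/saline. Oral gavage doses were 5 or 10 mg/kg at 5 mg/mL in 1% methyl cellulose with 0.1% Tween 80. Heparinized blood was taken at 0.02–24 h (ten time points). Plasma was analyzed by LC-MS/MS after acetonitrile precipitation.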

[20] = Volume of distribution at steady state in Sprague-Dawley rat at 1 mg/kg, iv administered […] measured after 0.02 to 24 hrs by tandem liquid chromatography/mass spectrometry; format: ADME, organism-based; settings: in vivo, time 0.02-24 hrs, read-out: Vdss
How it was run: (§2)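 Male Sprague–Dawley rats (200–250 g), 3 per route. IV bolus at 1 mg/kg, 1 mg/mL in 40:60 dimethylacetamide/saline; oral gavage at 5 or 10 mg/kg, 5 mg/mL in 1% methyl cellulose, 0.1% Tween 80 in water. Serial blood at 0.02–24 h (ten points) into heparin, spun at 4 °C, plasma frozen; acetonitrile protein precipitation, ESI LC-MS/MS with matrix curve and internal standards.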

[21] = Oral bioavailability in Sprague-Dawley rat at 10 mg/kg administered via gavage measured after 0.02 to 24 hrs by tandem liquid chromatography/mass spectrometry; format: ADME, organism-based; settings: in vivo, time 0.02-24 hrs; how it was run: as §2
[22] = Clearance in Sprague-Dawley rat at 1 mg/kg, iv administered […] measured after 0.02 to 24 hrs by tandem liquid chromatography/mass spectrometry; format: ADME, organism-based; settings: in vivo, time 0.02-24 hrs

pEC50 (Human orthopneumovirus [1]): 6.74
Structure (SMILES): CC(C)CCn1c(CN2C(=O)C3(CC3)c3c(Cl)cccc32)nc2cc(CN)ccc21
CC50 [2]: 5200 nM

pEC50 (Human orthopneumovirus [1]): 5.77
Structure (SMILES): CC(C)CCn1c(CN2C(=O)C3(CC3)Oc3ccccc32)nc2cc(CN)ccc21
CC50 [2]: 22700 nM

pEC50 (Human orthopneumovirus [4]): 7.86
Structure (SMILES): NC(=O)c1ccc2c(c1)nc(CN1C(=O)C3(CC3)c3ccc(F)cc31)n2CCCC(F)(F)F
CC50 [3]: > 20000 nM

pEC50 (Human orthopneumovirus [6]): 8.44
Structure (SMILES): NCc1ccc2c(c1)nc(CN1C(=O)C3(CC3)c3ccc(F)cc31)n2CCCCO
CC50 [5]: > 25000 nM

pEC50 (Human orthopneumovirus [4]): 9.30
Structure (SMILES): N=C(N)c1ccc2c(c1)nc(CN1C(=O)C3(CC3)c3ccc(F)cc31)n2CCCC(F)(F)F
CC50 [3]: > 20000 nM

intrinsic clearance (CLint) [7]: 177 µL/min
intrinsic clearance [8]: 328 µL/min
pEC50 (Human orthopneumovirus [1]): 8.27
Papp B→A at 1 h, 10 µM [9]: 0.14 ×10⁻⁶ cm/s
Microsomal intrinsic clearance [10]: 71.3 µL/min
Structure (SMILES): O=C1N(Cc2nc3cc(Cl)ccc3n2CCCC(F)(F)F)c2cc(F)ccc2C12CC2
CC50 [2]: > 25000 nM

Structure (SMILES): CC(C)CCn1c(CN2C(=O)C3(CCOCC3)c3ccccc32)nc2cc(CN)ccc21
pIC50 (Fusion glycoprotein F0): 9.16
pEC50 (Human orthopneumovirus [11]): 8.47

Papp A→B at 1 h, 10 µM ([12]; MDCK-MDR1): 0.24 ×10⁻⁶ cm/s
pEC50 (Human orthopneumovirus [6]): 8.24
intrinsic clearance (CLint) [7]: 3.78 µL/min
intrinsic clearance [8]: 5.34 µL/min
solubility thermodynamic [13]: 2600 µM (≈ 1180 µg/mL)
Papp B→A at 1 h, 10 µM [9]: 0.79 ×10⁻⁶ cm/s
efflux ratio at 1 h, 10 µM ([14]; MDCK-MDR1): 3.26
Microsomal intrinsic clearance [10]: 3.63 µL/min
Structure (SMILES): CS(=O)(=O)CCCn1c(CN2C(=O)C3(CC3)c3ccc(F)cc32)nc2cc(CN)ccc21
CC50 [5]: > 25000 nM

intrinsic clearance (CLint) [7]: 344 µL/min
Papp at 1 h, 10 µM [15]: 7.3 ×10⁻⁶ cm/s
intrinsic clearance [8]: < 29 µL/min
pEC50 (Human orthopneumovirus [1]): 8.38
fraction unbound at 5 µM [16]: 0.15
fraction unbound at 5 µM [17]: 0.19
fraction unbound at 5 µM [18]: 0.11
Microsomal intrinsic clearance [10]: < 29 µL/min
Structure (SMILES): CC(C)CCn1c(CN2C(=O)C3(CC3)c3cc(F)ccc32)nc2cc(CN)ccc21
CC50 [2]: 7600 nM

pEC50 (Human orthopneumovirus [4]): 7.68
Structure (SMILES): N=C(N)NCc1ccc2c(c1)nc(CN1C(=O)C3(CC3)c3ccc(F)cc31)n2CCCC(F)(F)F
CC50 [3]: > 20000 nM

pEC50 (Human orthopneumovirus [1]): 7.75
Structure (SMILES): O=C1N(Cc2nc3ccccc3n2CCCC(F)(F)F)c2cc(F)ccc2C12CC2
CC50 [2]: > 25000 nM

Cmax [19]: 31.3 ng/mL
Papp ([12]; mdck-mdr1, 1 h, 10 µM): 0.19 10^-6 cm/s
Vd [20]: 11.9 L/kg
bioavailability [21]: 8.8%
intrinsic clearance (CLint) [7]: 7 µL/min
intrinsic clearance [8]: 2.23 µL/min
pEC50 (Human orthopneumovirus [1]): 7.39
solubility thermodynamic [13]: 1230 µM (≈ 500 µg/mL)
fraction unbound at 5 µM [16]: 0.147
fraction unbound at 5 µM [17]: 0.104
clearance [22]: 108 mL/min/kg
Ratio ([14]; mdck-mdr1, 1 h, 10 µM): 227
fraction unbound at 5 µM [18]: 0.42
Microsomal intrinsic clearance [10]: 37.8 µL/min
Structure (SMILES): CC(C)CCn1c(CN2C(=O)C3(CC3)c3cccc(F)c32)nc2cc(CN)ccc21
CC50 [2]: 31100 nM

pEC50 (Human orthopneumovirus [1]): 5.44
Structure (SMILES): CS(=O)(=O)c1ccc2c(c1)nc(CN1C(=O)C3(CC3)c3ccc(F)cc31)n2CCCC(F)(F)F
CC50 [5]: > 25000 nM

pEC50 (Human orthopneumovirus [1]): 5.62
Structure (SMILES): CC(C)CCn1c(CN2C(=O)C3(CC3)c3cccc(Cl)c32)nc2cc(CN)ccc21
CC50 [2]: 21700 nM
